Assay results published in the EternaBench riboswitch data.

System: MS2 coat protein
Test: apparent Kd, MS2 coat protein; higher = weaker binding; RNA-MaP array; FMN 200 µM where present
Summary of the method: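 Stalled E. coli RNA polymerase transcribed the designs on Illumina sequencing-chip clusters. SNAP-549-labelled MS2 coat protein was titrated from 0.7 or 1.5 nM, doubling to 3 µM, without and then with constant ligand, in 100 mM Tris-HCl pH 7.5, 80 mM KCl, 4 mM MgCl2, BSA, DTT, yeast tRNA and Tween-20. Per-cluster binding curves were fitted to green signal normalised to red-channel RNA signal and control-cluster median Fmax. The apparent Kd is the median of the filtered fits.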

[1] = designed as: OFF switch for flavin mononucleotide, no ligand
[2] = ligand present: flavin mononucleotide, designed as: OFF switch for flavin mononucleotide
[3] = designed as: ON switch for flavin mononucleotide, no ligand
[4] = ligand present: flavin mononucleotide, designed as: ON switch for flavin mononucleotide

Sequence	apparent Kd [1] [nM]	apparent Kd [2] [nM]	apparent Kd [3] [nM]	apparent Kd [4] [nM]
GAGGACUGAAUAAUAAGUAGAAAUACAUGAGGAUCACCCAUGUAGGAUAUCGUCAGGAAUACUGACGAGAAGGACAUACAGUCC	14.1	18.1	–	–
GGAUUACAUGAGGAUCACCCAUGUGAGGAUAUCGAUGUCCUCAGUGGAGUGCGGGACUCGAGAAGGCACUUGGA	172	169	–	–
GCCUCACAUGAGGAUCACCCAUGUCAGGAUAUCUCGUGCGCAGUAAUUAUCUGGCUAAAGAGAAGGGACAUUAA	47	99	–	–
UUAUACAUUCGAGGAUAUCGGUGAGAAAUCUUUCGAGAAGGCGAUUCAUGAUGUAUUAUCCUGGACAUGAGGAUCACCCAUGUA	–	–	148	92.5
GCCAUCGCAUGAGGAUAUGCUCCCGUUUCGGGAGCAGAAGGCAUGUCACAAGACAUGAGGAUCACCCAUGUAGUUAUGAUGGCA	–	–	221	8.6
GGUGUCGCAUGAGGAUAUGGUCAGCUUUGCUGACCAGAAGGCAUGUCAAUAGACAUGAGGAUCACCCAUGUAGUUAAGACACCA	–	–	739	48.2
AUACAUGAGGAUCACCCAUGUUACUGGGUCUAUAUAGAACGUAGAAGGAUGUAUUUACACAUAACAUAGGAUAUACUUUAUAGU	55.2	41.9	–	–
AUGUACCUAGGAUAUACAUGAGGAUCACCCAUGUCACAAAUAAAACACAGGUAUCCUGGUAGAAGGAGGAACAA	25	105	–	–
GGAUAGUGUCGUUAUCCGUAGCGAACAUGAGGAUCACCCAUGUAGGAUAUGUUAUUAAACUAAUAACAGAAGGGCGUUAGUCUC	37.1	42.8	–	–
ACAUACAUUCGAGGAUAUCGGUGAUUAAUAAUACGAGAAGGCGAUUUAAGAUAUAAAAUUUUAGACAUGAGGAUCACCCAUGUA	–	–	27.9	23.9
GGGAAGUUAGGAUAUGCUGCUCGUCACUUGCGUGAUGAGUAGCAGAAGGAACAUGAGGAUCACCCAUGUAAAGA	34.3	37.5	–	–
UAUGUUGUUGUGAGGAUAUACUUAGUUUGACCGUAGUAGAAGGCACAUGAGGAUCACCCAUGUAGAUUUUUGGU	9.54	15.8	–	–
GCCAGGUGGGUAGGAUAUGGCUAUGUCUCAUUGCUAGAAGGACCAACUGCUACAUGAGGAUCACCCAUGUCGUAGUGCACCCGG	–	–	78.9	25.4
UGAACAAUGUAGAAGGCCCAUAUUUAUAUAUAGGGAGGAUAUACAUGAGGAUCACCCAUGUAAAGAGCAAGAGGAUUUGACAGA	10.4	22.2	–	–
AUGGUUGUCGUAGGAUAUGUAGGAUAUUCCUACAUGAGGAUCACCCAUGUUCGCAUGGAAGAAGGACAGAAGGACGAUGACCAA	–	–	531	21.1
GUCAGCUCGUGAGGAUAUACAACACUGCUUCGGCAGUGUAUUAAGAUCACAUGAGGAUCACCCAUGUAGAAGGCACGAGCUGAC	12.9	251	–	–
GGAUAGGACAGAGGAUAUACGUGCUAGAGAUACUAGCCAAAUUUCCUCACAUGAGGAUCACCCAUGUAGAAGGCUGUCCUAUCG	6.86	84.5	–	–
UUUUUUUUUAGAGGAUAUAUUGUGUGUUAUAUAAUAGAAGGCUAAACAAACAUGAGGAUCACCCAUGUUGUCCAUGUCGUCGGC	–	–	15.3	20.7
GUAGCAUACCGAGGAUAUUCAUAUAGUAAUCUAACAUGAGGAUCACCCAUGUGGCGAAAGCCUUGGGAGAAGGCGGAAUGCUAC	–	–	480	35.6
AUAUUUGAUGAGGAUAUCGUUGUGGGUAUAUAGCGAGAAGGCAUUACAUGAGGAUCACCCAUGUAGUGUGGGUU	25.9	37	–	–
AACAGCUCGUCAGGAUAUAUUUACUUAUAUUGUAUUUAUGUACAUGAGGAUCACCCAUGUUGUUAGUAGAAGGGACGAGCUGAA	7.42	7.32	–	–
UAAAAGACUAGCGAUCUAAAGAUCACAUGAGGAUCACCCAUGUAGGAUAUGAGCAGAAAAUCUGCUCAGAAGGACAUGCUAGUC	5.88	9.18	–	–
UUUUUUUAUAAGGAUAUGGGAGUCGAUAGACACCCAGAAGGUAUAACAUGAGGAUCACCCAUGUGUCCUUUUUU	21.2	24.1	–	–
GGGCCCGGAGGAUAUACAAUGGGCUCGGGAAACUGGGUCUUACAUGAGGAUCACCCAUGUAGAAGGCCGGGCCC	18.9	23.4	–	–
AUAAGCUCGUCAGGAUAUACGUCACUGCGUCAGCAGUGUGGUAAGAUCACAUGAGGAUCACCCAUGUAGAAGGGACGAGCUGAU	14.7	266	–	–
CAGCUGAAUGUGAGGAUAUGUCUAGCUUCGGCUAGACAGAAGGCACAUGAGGAUCACCCAUGUCUCAACAGCUG	36.7	488	–	–
AAUAUGUUGCAGAAGGUUAUUUUUAUAACGAUCCAUGAGACAUGAGGAUCACCCAUGUAAUAGAUGAAGGAUAUGCAAUAUAUU	6.21	5.84	–	–
AAAAAGUUAGGAUAUACAUGAGGAUCACCCAUGUACAUAUAUGGAGAAAAAAACAGUAGUAGAAGGGACAAAAA	25.6	35.1	–	–

Sequence	apparent Kd [1] [nM]	apparent Kd [2] [nM]	apparent Kd [3] [nM]	apparent Kd [4] [nM]
GGCGGUUUACAAGGAUAUUAGAAACAGACCAAAUAAGAAGGUGUUAUCUGGCAAUGCGAAAGCAGACAUGAGGAUCACCCAUGU	–	–	58.3	57.1
UUUGAUUGCACAGGAUAUUGUCAUUUGAGUUGUCAAGAAGGGUGUACAUGAGGAUCACCCAUGUAAUGGUUGCCUCGCUGACUU	95.7	272	–	–
GGAUCCUUCACAGGAUAUGCUGGACUUUGUCCAGCAGAAGGGUGAACAUGAGGAUCACCCAUGUAUUGGAUCCAUAUAUUUAAU	–	–	897	56.1
CCUUUGAAGAUCCUGGUUUUCGACAUGAGGAUCACCCAUGUGCAGGAUAUCGUGCCAGUGCUGUGCGAGAAGGGCAGUCUCUGC	17.1	18.9	–	–
CGGUCACAUGAGGAUCACCCAUGUACCUACCCGAUGAAGUCGCAGGAUAUCCAUUACUUUACGUAGGAGAAGGGUGACGCUCGC	–	–	49.7	79.3
AAACACGGACAUGAGGAUCACCCAUGUGGCGAAAGCCUUGGGAGAAGGCCGAUAGCAAAGCUAUCGGAGGAUAUUCAUACCGUG	–	–	1200	61
ACUUAUAGAGGAUAUACAGUUUAUUACAUGAGGAUCACCCAUGUUCUUCAAUGUAUAUAAGUAGAAGGCUAAGGAA	35	175	–	–
GGUCCGUGUACAUGAGGAUCACCCAUGUCGAUGUUUCCUGGACAGGAUAUAUGCUUAAUACCGACAUAGAAGGGUCCACGUGUG	–	–	91	191
GCAGGCAACGAGAAGGGAGUACAUGAGGAUCACCCAUGUGUCCUCUGCGGCUCAGGAUAUCGCCCUGGGAAAGGUAAGCCUUAA	39.7	176	–	–
AAUUGUUUCUGAGGAUAUCAGUAGUAUGCUUUUUGAGAAGGCAGUACAUGAGGAUCACCCAUGUUGUGGUUUGAUAGAAUGAUA	–	–	193	182
AUCCUACAUGAGGAUCACCCAUGUAAGGAUAUGCGGCGACGAGAUUGUCUAUACGGCCGCAGAAGGUACCCGGG	16.1	18.6	–	–
UAAAUUAACAAGAAGGCUAACAUGAGGAUCACCCAUGUUGUACAUGGAUAUAGAGGAUAUUGCUAAUAAUUAUUUAUCAUAAUU	24.4	20.1	–	–
UCGGCGCGAGGAUAUGCGGCUUGUGCUUCGGGCCCUCGCGUACAUGAGGAUCACCCAUGUAGAAGGCGCGCCGC	120	91.7	–	–
GUGUGAAUAGGAGGAUAUAUACAACAUGAGGAUCACCCAUGUACCCGUGUAGUAGAAGGUUUGUUUUUAUAUAAUAUUAUAUUU	–	–	26.8	21.6
CGGCGGAAAGGAUAUGCAUUAAUAUCAAAAUGUGGGCCACGACAUGAGGAUCACCCAUGUAGAAGGUUCAGCCA	16.4	13.3	–	–
CUAGUAUAUCAGGAUAUGAUAAUGUGUAGUAUAUCAGAAGGGAUGACAUGAGGAUCACCCAUGUUAAGGGAUGA	58.1	118	–	–
AUACCACGAGGAUAUCGUCUAUAAUACAUGAGGAUCACCCAUGUUAUAUAUGUAAUGUUUCGAGAAGGCGUGUUUU	16.6	12.9	–	–
UCGUGAAUAGAGGAUAUAUUAAUAUUUAAAACAAUAGAAGGCUAAACAUGAGGAUCACCCAUGUAAAUGGUUUU	28.1	116	–	–
AUUUAAUUUAAUAAGAUCACAUGAGGAUCACCCAUGUAUAUAUAGGAUAUCAGCUCGUGUAGAGCUGAGAAGGAUAUAUACAUG	55	55.2	–	–
AAAACAUGAGGAUCACCCAUGUAAAGAACGGUUAAUAAAUGUGAGGAUAUACUAAAAUUUUCGUAGUAGAAGGCACUGGGUACA	–	–	22.2	24.8
CUUUUGUGAGGAUAUCAGUAGUAUAAAAUUAAAAUUACUACUGAGAAGGCACAUGAGGAUCACCCAUGUUCCUC	35.2	201	–	–
CAGUACUGAGGAUAUACAUGAGGAUCACCCAUGUGUUCCAGCUAGGAUACUAGCAAAAGUAGAAGGCAGUACUG	24.6	443	–	–
AAAAGACAUGAGGAUCACCCAUGUUAAGACGUGGGAGGAUAUGUAUGGAAAACAUGCUGUACAGAAGGCCCGUGUC	–	–	53.8	19.7
GGAGCAACAUGAGGAUCACCCAUGUAGGAUAUCGCUAUUGUAAUCAUGAAACAUGAUUACAAUAGCGAGAAGGACAUAUGCUAA	10.6	12.5	–	–
AGAUGGUCAGGAUAUGCGUGAAGAAUAAAACAAAUAACAACGCAGAAGGGACAUGAGGAUCACCCAUGUCAUCA	21.9	17.3	–	–
AAAAAACAUGAGGAUCACCCAUGUGAGGAUAUGCGAAAAAAAAAAAAAAAAAAAAAAAGCAGAAGGUACAAAAA	92.2	47.6	–	–
GGGUAUAUCGGAGGAUAUCAUGUAAAUACAUGAGGAUCACCCAUGUCGAUGGAGACAUCGGAGAUUGAGAAGGCCGAUGUACCG	–	–	163	9.34
